Here are results for 20 compounds from ChEMBL document CHEMBL3120059, “Flavonoids, flavonoid metabolites, and phenolic acids inhibit oxidative stress in the neuronal cell line HT-22 monitored by ECIS and MTT assay: a comparative study” (J Nat Prod, 2014).

In data set [1] the test system is HT-22. Kind of data set: Neuroprotective activity in mouse HT22 cells assessed as t-BOOH-induced toxicity at 40 uM preincubated for 3 hrs followed by t-BOOH induction measured after 9 hrs by MTT assay. It is filed as functional, cell-based. Summed up: (§1)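 Confluent HT-22 cells under the ECIS conditions: 3 h preincubation with 40 μM compound, then 300 μM t-BOOH. MTT reaction was started 4.5 h or 9 h after t-BOOH addition. Viability is expressed relative to untreated control.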

The test system of data set [2] is HT-22. Kind of data set: Neuroprotective activity in mouse HT22 cells assessed as reduction of t-BOOH-induced oxidative stress at 40 uM preincubated for 3 hrs followed by t-BOOH induction measured after 20 hrs by MTT assay. It is filed as functional, cell-based. The essentials:
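Run in the ECIS wells right after impedance recording ended, 20 h after t-BOOH (3 h, 40 μM compound preincubation; 300 μM t-BOOH). MTT stock (4 mg/mL in PBS) was diluted 1:10 in medium and incubated 1 h. Lysis was with 10% SDS pH 4.1, A560 read next day. Viability is given as % of untreated control, mean ± SD of three independent experiments.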

Data set [3] concerns HT-22. Kind of data set: Neuroprotective activity in mouse HT22 cells assessed as reduction of t-BOOH-induced oxidative stress at 40 uM preincubated for 3 hrs followed by t-BOOH induction measured for 20 hrs by time-resolved ECIS analysis. The class given is functional, cell-based. The essentials: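 HT-22 cells on 8-well gold-electrode arrays precoated with glutaraldehyde-crosslinked gelatin, seeded at 6 × 10^5 cells/well and grown 2−3 days to confluence (37 °C, 5% CO2). After 1 h baseline, compound (40 μM final, DMSO <0.1%) was added for 3 h, then 300 μM t-BOOH. Impedance was recorded 20 h, |Z| normalized to the last pre-t-BOOH value; three independent experiments.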

In data set [4] the test system is HT-22. Kind of data set: Cytotoxicity against mouse HT22 cells assessed as cell viability at 40 uM after 24 hrs by MTT assay. The class given is cell-based. The conditions noted are these: ht-22, 24 h. Summed up: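 Confluent-layer MTT. Gelatin-precoated 96-well plates were seeded at 5 × 10^4 HT-22 cells/well and grown 24 h to confluence, then exposed 24 h to 40 μM compound (DMSO <0.1%). MTT stock (4 mg/mL) was diluted 1:10 and incubated 1 h. Lysis was with 10% SDS pH 4.1, A560 read next day. Results are % of untreated control, ≥3 independent experiments.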
A general note: Tetrazolium assays rely on reduction of a dye to a coloured formazan, in cell work by metabolically active cells.

Data set [5] relates to HT-22. Kind of data set: Neuroprotective activity in mouse HT22 cells assessed as t-BOOH-induced toxicity at 40 uM preincubated for 3 hrs followed by t-BOOH induction measured after 4.5 hrs by MTT assay. It is filed as functional. The essentials: as §1
The test system of data set [6] is HT-22. The data set is described as follows: Neuroprotective activity in mouse HT22 cells assessed as reduction of glutamate-induced oxidative stress after 24 hrs by MTT assay. It is filed as functional, cell-based. The essentials: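 Unconfluent HT-22 cells seeded at 5 × 10^3/well, cultured 24 h, then incubated 24 h with compound plus 5 mM glutamate. MTT stock (4 mg/mL) was diluted 1:10 and incubated 3 h. Lysis was with 10% SDS pH 4.1, A560 read next day. Viability is % of untreated control; three independent experiments, each in quadruplicate.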

The test system of data set [7] is HT-22. The data set is described as follows: Neuroprotective activity in mouse HT22 cells assessed as reduction of glutamate-induced oxidative stress by ECIS analysis. It is filed as functional, cell-based.
Data set [8] concerns HT-22. The data set is described as follows: Cytotoxicity against mouse HT22 cells assessed as cell viability after 24 hrs by MTT assay. The class given is cell-based. The conditions noted are these: ht-22, 24 h.
Data set [9] concerns HT-22. Kind of data set: Neuroprotective activity in mouse HT22 cells assessed as reduction of t-BOOH-induced oxidative stress preincubated for 3 hrs followed by t-BOOH induction measured for 20 hrs by time-resolved ECIS analysis. It is filed as functional, cell-based. Summed up: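 HT-22 cells grown to confluence (2–3 days) on gelatin/glutaraldehyde-precoated gold electrode arrays, 37 °C, 5% CO2; 1 h baseline equilibration, then compounds (DMSO <0.1%, 40 μM final; positive control 10–50 μM) preincubated 3 h before 300 μM t-BOOH. Impedance magnitude |Z| recorded 20 h further, normalized to last value before t-BOOH; three independent experiments, mean ± SD.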

The source made the active and inactive calls. The rule behind the calls is not given here.

Take `Cc1ccc(O)c(O)c1`: the result in the data set on HT-22 [1], with HT-22 [2] and with HT-22 [3] was Active. Besides, the values for the Activity entry in the data set on HT-22 [4] and with HT-22 [5] were “Non-toxic” and 70%, respectively.
On to `COC(=O)Cc1ccc(O)c(O)c1`, for which the outcome in the data set with HT-22 [1], in the data set on HT-22 [2] and with HT-22 [3] was Active. In addition, the Activity result with HT-22 [4] is “Non-toxic”; in the data set on HT-22 [5], 70%.
With `COC(=O)/C=C/c1ccc(O)c(OC)c1`, the result in the data set with HT-22 [2] and in the data set with HT-22 [3] was inactive. For the same compound, in the data set with HT-22 [4], the Activity result was “Non-toxic”.
For the compound `COC(=O)[C@H]1O[C@@H](Oc2c(-c3ccc(O)c(O)c3)oc3cc(O)cc(O)c3c2=O)[C@H](O)[C@@H](O)[C@@H]1O`, the result with HT-22 [6] and with HT-22 [7] was inactive.
Turning to `COc1cc(-c2oc3cc(O)cc(O)c3c(=O)c2O)ccc1O`, the outcome with HT-22 [2] and with HT-22 [3] was inactive.
As to `O=C(O)[C@H]1O[C@@H](Oc2c(-c3ccc(O)c(O)c3)oc3cc(O)cc(O)c3c2=O)[C@H](O)[C@@H](O)[C@@H]1O`, the result with HT-22 [6] and in the data set on HT-22 [7] was inactive.
Turning to `O=C1C[C@@H](c2ccc(O)cc2)Oc2cc(O)cc(O)c21`, the result in the data set on HT-22 [2] and in the data set with HT-22 [3] was inactive.
Regarding `O=c1cc(-c2ccc(O)c(O)c2)oc2cc(O)cc(O)c12`, the result in the data set on HT-22 [1] and with HT-22 [2] was Active.
In the case of `O=c1cc(-c2ccc(O)cc2)oc2cc(O)cc(O)c12`, the result with HT-22 [2] and in the data set on HT-22 [3] was inactive.
With `Oc1cc(O)c2c(c1)OC(c1ccc(O)c(O)c1)C(O)C2` (stereo not drawn), the outcome in the data set with HT-22 [2] and in the data set on HT-22 [3] was inactive.
As to `Oc1cc(O)c2c(c1)O[C@H](c1ccc(O)c(O)c1)[C@H](O)[C@H]2c1c(O)cc(O)c2c1O[C@H](c1ccc(O)c(O)c1)[C@@H](O)C2`, the result in the data set on HT-22 [2] and with HT-22 [3] was inactive.
Regarding `O=C(O)Cc1ccc(O)c(O)c1` [3,4-DIHYDROXYPHENYLACETIC ACID], in the data set with HT-22 [4], the Activity result was “Non-toxic”.
In the case of `O=C(O)Cc1cccc(O)c1` [3-Hydroxyphenylacetate], in the data set on HT-22 [4], the Activity entry was “Non-toxic”.
With `O=C(O)/C=C/c1ccc(O)c(O)c1` [CAFFEIC ACID], the outcome in the data set on HT-22 [2] and with HT-22 [3] was inactive. Further, in the data set with HT-22 [4], the Activity entry is reported as “Non-toxic”.
Turning to `Oc1ccccc1O` [CATECHOL], the outcome in the data set on HT-22 [1], with HT-22 [2] and in the data set on HT-22 [3] was Active. In addition, in the data set on HT-22 [4], the Activity result is reported as “Toxic”.
`O=C1C[C@@H](c2ccc(O)c(O)c2)Oc2cc(O)cc(O)c21` [ERIODICTYOL]: the outcome in the data set on HT-22 [1], with HT-22 [2] and in the data set with HT-22 [7] was Active. Also, the Activity entry in the data set on HT-22 [6] and in the data set with HT-22 [8] was “Dose-dependent effect” throughout.
Regarding `COc1cc(/C=C/C(=O)O)ccc1O` [FERULATE], the result in the data set with HT-22 [2] and with HT-22 [3] was inactive. Further, in the data set on HT-22 [4], the Activity result is “Non-toxic”.
Regarding `O=c1c(O)c(-c2ccc(O)cc2)oc2cc(O)cc(O)c12` [KAEMPFEROL], the Activity entry with HT-22 [6] and with HT-22 [8] was “Dose-dependent effect” each time. In addition, the outcome with HT-22 [2] and in the data set with HT-22 [3] was inactive.
For `COC(=O)/C=C/c1ccc(O)c(O)c1` [METHYLCAFFEATE], the outcome in the data set on HT-22 [1], in the data set on HT-22 [2] and with HT-22 [3] was Active. For the same compound, the Activity result with HT-22 [4] was “Non-toxic”.
Take `O=c1c(O)c(-c2ccc(O)c(O)c2)oc2cc(O)cc(O)c12` [QUERCETIN]: the outcome with HT-22 [1] and in the data set with HT-22 [2] was Active. The values for the Activity in the data set with HT-22 [5] and in the data set on HT-22 [9] were 70% and “Dose-dependent effect”, respectively.
